# Screening data (PubChem)
# The list is not random: actives were taken first. Their share in the collection is about 1.7%.
# PLC-gamma1 inh = PLC-gamma1 (human) inhibition, primary screen | P19174 | purified PLC-gamma1, fluorogenic substrate, fluorescence | inhibition, % at 12.2 µM | hit rate 0.84% among 370,000 | AID 720700
# Rpn11 inh = blocks the human proteasome subunit Rpn11; O00487; human 26S proteasome, Ub4-pepOG fluorescence polarization; 20S core pre-blocked with epoxomicin; hit rate 0.59% among 360,000; inhibition, % at 20 µM;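 active means inhibition at 20 µM, scaled to each plate's controls, above about 33%, limit read from the data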
# PLC-beta3 inh = inhibitors of human phospholipase C beta3 | hit rate 0.18% among 370,000 | Purified PLC-beta3, fluorogenic substrate, fluorescence | inhibition, % at 12.2 µM; in the data active means inhibition above about 11%;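 further: 0% = median of compound wells on plate and 100% = full blocker control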
# Target sequence (Q01970 whole entry, looked up): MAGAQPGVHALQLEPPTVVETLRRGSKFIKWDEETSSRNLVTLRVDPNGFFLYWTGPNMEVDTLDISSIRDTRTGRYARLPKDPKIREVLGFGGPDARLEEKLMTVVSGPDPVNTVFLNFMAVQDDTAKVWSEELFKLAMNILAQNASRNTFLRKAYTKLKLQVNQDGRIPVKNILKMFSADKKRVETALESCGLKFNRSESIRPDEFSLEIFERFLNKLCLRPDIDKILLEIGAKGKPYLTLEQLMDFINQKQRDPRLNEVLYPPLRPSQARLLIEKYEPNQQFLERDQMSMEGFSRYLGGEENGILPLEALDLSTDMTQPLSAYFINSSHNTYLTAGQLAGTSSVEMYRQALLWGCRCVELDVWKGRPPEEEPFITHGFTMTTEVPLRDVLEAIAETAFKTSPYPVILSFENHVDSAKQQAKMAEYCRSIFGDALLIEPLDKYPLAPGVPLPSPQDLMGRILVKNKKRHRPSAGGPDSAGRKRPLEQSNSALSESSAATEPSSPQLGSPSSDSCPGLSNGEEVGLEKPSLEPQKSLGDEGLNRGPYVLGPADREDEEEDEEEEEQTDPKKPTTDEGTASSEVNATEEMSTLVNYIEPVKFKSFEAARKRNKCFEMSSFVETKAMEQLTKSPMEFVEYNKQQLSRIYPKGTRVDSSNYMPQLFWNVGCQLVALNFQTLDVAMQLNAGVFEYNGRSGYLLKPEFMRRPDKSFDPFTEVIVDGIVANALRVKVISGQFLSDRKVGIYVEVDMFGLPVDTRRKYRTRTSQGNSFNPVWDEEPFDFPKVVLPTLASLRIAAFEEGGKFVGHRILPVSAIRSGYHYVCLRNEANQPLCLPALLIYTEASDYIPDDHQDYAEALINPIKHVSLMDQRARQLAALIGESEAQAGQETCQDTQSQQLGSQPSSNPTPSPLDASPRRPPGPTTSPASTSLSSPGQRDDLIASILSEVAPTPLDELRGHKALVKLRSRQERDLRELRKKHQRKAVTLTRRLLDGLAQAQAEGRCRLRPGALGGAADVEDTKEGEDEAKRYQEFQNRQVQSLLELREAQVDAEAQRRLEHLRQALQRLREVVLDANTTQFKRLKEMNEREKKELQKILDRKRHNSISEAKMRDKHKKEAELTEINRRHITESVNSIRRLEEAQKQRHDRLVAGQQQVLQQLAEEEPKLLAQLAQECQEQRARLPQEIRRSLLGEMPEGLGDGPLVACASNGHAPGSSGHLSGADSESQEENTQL
# UCH37 inh = human UCH37 deubiquitinating enzyme inhibition. purified proteasome/UCH37, Ub-AMC cleavage fluorescence. inhibition, % (concentration not given with the values). hit rate 0.33% among 330,000;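 active means mean inhibition over replicate wells above about 20%, limit read from the data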;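 further: 0% = compound-free wells with enzyme and 100% = wells lacking proteasome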
#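 Test system – human UCH37 enzyme supplied as purified proteasome complex · Incubation – 30 min preincubation with enzyme, 25 min cleavage at room temperature · Detection – AMC fluorescence from Ub-AMC cleavage, excitation 355 nm, emission 460 nm · Benchmarks – no-proteasome wells (full inhibition) and compound-free wells (no inhibition)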
# PLCgamma1 ctr = counter-screen for PLC-beta3 inhibitors: inhibitors of human PLC-gamma1 | hit rate 3.1% among 3,300 | purified PLC-gamma1, fluorogenic substrate, fluorescence | AID 743258 | shares compounds with PLC-gamma1 inh | inhibition, % at 12.3 µM
# PLCbeta3 conf = human PLC-beta3 inhibition, confirmation; shares compounds with PLC-gamma1 inh; purified PLC-beta3, fluorogenic substrate fluorescence; inhibition, % at 12.3 µM; hit rate 1% among 3,300; AID 743261; in the data active means inhibition above about 11%
# An asterisk follows results filed as active; x = no result given. Unless noted, no stated cut-off is given here; in the data, active means inhibition above about 9.5%; inactive means the rest.
SMILES,PLC-gamma1 inh,Rpn11 inh,PLC-beta3 inh,UCH37 inh,PLCgamma1 ctr,PLCbeta3 conf
CN(CC(=O)Nc1ccc(Cl)c(C(F)(F)F)c1)C(=O)Cc1n[nH]c(=O)c2ccccc12,10*,-1,-3,2,-2,1
Cc1cc(Br)c(OCc2ccc(C(=O)NN=C3CC(=O)CC(C)(C)C3)cc2)c(Br)c1,x,x,x,-1,x,x
Cc1cc2oc(C(=O)Nc3nonc3C)c(C)c2cc1C,9.6*,-8,-11,3,-13,-13
Nc1c(C(=O)N/N=C/c2ccc([N+](=O)[O-])cc2)cnn1-c1ccccc1,10*,2,-1,x,5,6
Cn1cc([N+](=O)[O-])c(C(=O)NN=Cc2ccncc2)n1,x,x,x,1,x,x
CC(=O)Nc1ccc(C2=NN(CC#N)C(=O)SC2)cc1,-1,5,4,4,x,x
CNCCC=C1c2ccccc2CCc2ccccc21,12*,-13,0,4,-5,-11
NC(=O)c1cccc2c3c([nH]c12)CCCC3,x,-4,x,0,x,x
CN1CCN(c2ccc([N+](=O)[O-])cc2C(=O)c2ccc(Br)cc2)CC1,3,-8,1,9,x,x
CN(C)S(=O)(=O)c1ccc(N2CCCC2)c(C(=O)NNC(=O)COc2ccc(Cl)cc2)c1,-15,31,-24,-1,x,x
COCCNC(=O)CN(C(=O)CCC(=O)Nc1ccccn1)c1cc(C)ccc1C,13*,-3,10,2,9,-1
O=C(NCCc1nc2ccccc2n1CCOc1cc(F)ccc1F)C1CCCCC1,11*,x,11*,x,1,-17
CC(/C=C/c1ccccc1F)=NNC(=O)C(C)C,x,x,x,5,x,x
COc1ccc(NS(=O)(=O)c2ccc(NC(=S)NC(=O)C(C)C)cc2)cc1,11*,5,5,4,-3,-2
O=S(=O)(c1ccccc1)N(CC(F)(F)F)c1ccc(C(O)(C(F)(F)F)C(F)(F)F)cc1,12*,-2,4,x,-11,-7
CC(=O)Nc1cccc(NC(C)=O)n1,1,0,-2,1,x,x
CCC(C)[C@H](NC(=O)Nc1cccc(Br)c1)C(=O)OC (stereo partly drawn),13*,-7,9,-1,-6,-1
CC(=NNC(=O)c1ccc(F)cc1)c1ccc(N2CCOCC2)cc1,x,x,x,8,x,x
COc1ccc(S(=O)(=O)CCC(=O)NCCc2cccc(C)c2)cc1,9.7*,0,-3,1,-2,0
CC(Oc1ccc(-c2ccccc2)cc1)C(=O)NN=Cc1cccnc1 (stereo not drawn),x,x,x,2,x,x
COc1cc(C=NNC(=O)NC23CC4CC(CC(C4)C2)C3)ccc1O,x,x,x,4,x,x
NC(CCc1ccccc1)c1csc(NC(=O)Nc2ccccc2Oc2ccccc2)n1 (stereo not drawn),16*,2,6,x,-1,-3
CC1(CC(=O)NN=Cc2ccc(-c3ccc(C(=O)O)cc3)o2)OCCO1,x,x,x,-42,x,x
CC(=O)Nc1ccc(N2C(=O)CSC2c2c(F)cccc2Cl)cc1 (stereo not drawn),8,-10,14*,5,-2,-2
C#CCOn1c(-n2nc(C)cc2C)nc2ccccc2c1=O,10*,-7,-3,-1,-2,-3
SMILES,PLC-gamma1 inh,Rpn11 inh,PLC-beta3 inh,UCH37 inh,PLCgamma1 ctr,PLCbeta3 conf
CCOc1ccc(C=NNC(=O)CC(=O)NCc2ccccc2)cc1,x,x,x,1,x,x
CCOC(=O)NN=C/C=C/c1ccccc1[N+](=O)[O-],x,x,x,4,x,x
Cc1oc(N=Cc2ccccc2)c(C#N)c1C,x,x,x,2,x,x
CCOC(=O)Cc1csc(SCC(=O)c2c(N)n(CC(C)C)c(=O)n(C)c2=O)n1,10*,1,0,2,-2,2
CN1c2ccsc2C(=NNc2ccccc2)CS1(=O)=O,x,x,x,4,x,x
Cc1[nH]n(S(=O)(=O)Cc2ccccc2)c(=O)c1N=Nc1ccccc1Cl,12*,-2,1,4,2,5
COc1ccc(CCN(C(=O)C(F)(F)F)C(C(=O)NC2CCCCC2)c2ccc(C)s2)cc1 (stereo not drawn),11*,-1,8,1,1,-4
CCCCCCCCN1[C@@H](CC(=O)OCC)c2cc(F)ccc2S1(=O)=O,-1,5,-3,0,x,x
O=C(NC(C(=O)NN=Cc1ccccc1)c1n[nH]c(=O)c2ccccc12)c1ccccc1 (stereo not drawn),x,x,x,2,x,x
COc1ccc(-c2nnc(SC(C)C(=O)Nc3nccs3)n2Cc2ccccc2)cc1OC (stereo not drawn),9.8*,-5,2,4,-5,-3
Cc1cnc(CNC(=O)c2csc(COCCO)n2)cn1,3,-1,0,x,x,x
CCCC(O)(c1ccc(OC)cc1)C(CN1CCOCC1)c1ccc(Cl)cc1 (stereo not drawn),11*,0,1,3,-1,4
O=C(COc1ccc(Cl)cc1Cl)NN=Cc1ccccn1,x,x,x,-1,x,x
COc1ccccc1N1CCN(C(=O)C(=O)NN=Cc2ccccc2F)CC1,x,x,x,1,x,x
CN(c1ccccc1)S(=O)(=O)c1ccc(Cl)c(C(=O)Nc2ccncc2)c1,9.8*,7,2,1,-6,-6
CCOc1ccc(/C(O)=C2/C(=O)C(=O)N(CCN(CC)CC)C2c2cccs2)cc1 (stereo not drawn),0,-2,-7,1,x,x
Cc1ccc(Cc2c(-c3cccc(Br)c3)nc3ccc(C)cn23)cc1,-19,x,-19,x,x,x
CCN(CC)S(=O)(=O)c1ccccc1C=NO,x,x,x,3,x,x
CCOc1ccc(S(=O)(=O)N2CCC(C(=O)N3CCCC3)CC2)cc1C,11*,1,3,3,3,2
Cc1ccc(C2=[N+]([O-])C3(CCCCCC3=NO)N(O)C2(C)C)o1 (stereo not drawn),x,x,x,6,x,x
CC(C)(C)OC(=O)NCCC(=O)NN=Cc1cccc2cccnc12,x,x,x,9,x,x
CCSC1=C(C#N)C2(CCCCC2)C(C#N)C(=O)N1 (stereo not drawn),13*,6,2,0,-6,-5
CS(=O)(=O)NCCCNc1ccc(C(F)(F)F)cc1[N+](=O)[O-],2,-4,-7,6,x,x
CC1(C(=O)Nc2ccc(F)cc2F)CCN1C(=O)Cc1ccccc1 (stereo not drawn),11*,-3,4,x,-3,0
CC1(C)CC(=O)C=C(c2ccc(Oc3ccccc3)cc2)C1,10*,10,1,-2,-2,-2
Cn1c(=O)c2c(nc(Oc3ccc4c(c3)OCO4)n2Cc2ccc(Br)cc2)n(C)c1=O,x,x,x,1,x,x
Cc1nn(-c2cc(C(F)(F)F)ccc2Cl)c2nc(C(F)(F)F)[nH]c(=O)c12,4,2,12*,6,-2,-6
